Experimental data: ChEMBL document CHEMBL1149495, “Newly discovered orally active pure antiestrogens” (Bioorg Med Chem Lett, 2006)

Assays:
[1] = biological target: T1, Estrogen receptor (Homo sapiens) (UniProt P03372); assay: Displacement of [3H]estradiol from recombinant ERalpha relative to estradiol
T1 sequence (whole entry): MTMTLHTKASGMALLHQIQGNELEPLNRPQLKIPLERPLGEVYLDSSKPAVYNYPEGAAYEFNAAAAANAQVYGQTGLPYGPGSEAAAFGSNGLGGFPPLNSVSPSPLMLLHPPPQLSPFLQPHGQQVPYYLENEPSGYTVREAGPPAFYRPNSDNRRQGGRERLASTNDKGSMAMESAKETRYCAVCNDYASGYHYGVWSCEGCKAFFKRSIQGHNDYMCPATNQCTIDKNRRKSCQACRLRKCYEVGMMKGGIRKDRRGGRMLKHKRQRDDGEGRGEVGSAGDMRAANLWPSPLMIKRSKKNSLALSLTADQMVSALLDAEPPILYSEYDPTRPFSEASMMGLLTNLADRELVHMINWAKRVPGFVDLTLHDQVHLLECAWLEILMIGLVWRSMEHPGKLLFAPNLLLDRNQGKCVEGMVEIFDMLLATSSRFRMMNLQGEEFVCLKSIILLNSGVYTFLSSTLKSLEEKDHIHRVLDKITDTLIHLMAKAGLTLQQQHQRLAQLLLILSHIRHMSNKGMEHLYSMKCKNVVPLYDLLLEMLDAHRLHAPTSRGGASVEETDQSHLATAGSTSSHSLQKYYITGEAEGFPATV
Method in brief: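 Competitive radiometric binding assay using human recombinant ERα, with [3H]estradiol displaced by the test compound. Result is expressed as relative binding affinity (%), with estradiol set to 100.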

Mus musculus [2] = assay: Antagonist effect on estrogen activity assessed as inhibition of estrogen-stimulated uterine weight gain in ovariectomized mouse at 1 mg/kg, po; type: functional
Method in brief: (§1)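 Ovariectomized mice given 0.1 lg 17b-estradiol benzoate sc in peanut oil plus oral test compound in 5% gum arabic-water suspension, once daily for three consecutive days. Uteri weighed about 24 h after last dose. % inhibition = 100·(1−(T−C)/(E−C)), using uterine weight gain per body weight. C is vehicle. Mean ± SEM.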

[3] = Bioavailability in cynomolgus monkey; type: ADME, organism-based, Macaca fascicularis; conditions: in vivo
Method in brief: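 Cynomolgus monkeys received 3 mg/kg by both the oral and intravenous routes, as a solution in water/PEG200/EtOH (4:8:3). Plasma AUC of the intact compound and of the interconverting 17-keto/17-hydroxy metabolite was measured.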

[4] = AUC in cynomolgus monkey at 3 mg/kg, iv; type: ADME, organism-based, Macaca fascicularis; design: dose 3 mg/kg, route intravenous; conditions: plasma
Method in brief: (§2)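 Cynomolgus monkeys given 3 mg/kg intravenously or orally as a solution in water/PEG200/EtOH (4:8:3). Plasma AUC of intact compound; after oral dosing the 17-position metabolite was also quantified, and bioavailability was calculated from po versus iv AUC.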

Mus musculus [5] = assay: Agonist effect on estrogen activity assessed as stimulation of uterine weight gain in ovariectomized mouse at 50 mg/kg, sc relative to control; type: functional; conditions: route subcutaneous
Method in brief: (§3)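 Ovariectomized mice dosed sc once daily for three consecutive days with test compound in 10% EtOH-peanut oil. Uteri weighed about 24 h after last dose. Uterine weight gain per body weight expressed as % = 100·(T−C)/(E−C), E being the 17b-estradiol benzoate response and C vehicle. Mean ± SEM. Difference from vehicle tested by Student's t test (P < 0.05).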

[6] = AUC in CD1 mouse at 30 mg/kg, po; type: ADME, organism-based; design: dose 30 mg/kg, route oral; conditions: plasma
Method in brief: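 CD-1 mice dosed orally at 30 mg/kg as a suspension in 5% gum arabic. Plasma AUC measured for intact compound and separately for its 17-position metabolite (17-keto/17-hydroxy interconversion product).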

[7] = (§4) AUC in Sprague-Dawley rat at 20 mg/kg, po; type: ADME, organism-based, Plasma; design: dose 20 mg/kg, route oral; conditions: Sprague-Dawley, plasma
Method in brief: (§5)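 Sprague–Dawley rats dosed as a solution in water/PEG200/EtOH (3:6:1), intravenously at 10 mg/kg or orally at 20 mg/kg. Plasma AUC of intact compound; total clearance also derived from iv data and bioavailability from po/iv AUC.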

Mus musculus [8] = assay: Antagonist effect on estrogen activity assessed as inhibition of estrogen-stimulated uterine weight gain in ovariectomized mouse at 10 mg/kg, po; type: functional; method in brief: as §1
[9] = AUC in CD1 mouse at 10 mg/kg, iv; type: ADME, organism-based; design: dose 10 mg/kg, route intravenous; conditions: plasma
Method in brief: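 CD-1 mice dosed intravenously at 10 mg/kg as a solution in water/PEG200/EtOH (3:6:1). Plasma AUC of intact compound.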

[10] = Bioavailability in Sprague-Dawley rat; type: ADME, organism-based; conditions: in vivo
Method in brief: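 Sprague–Dawley rats were given the compound as a solution in water/PEG200/EtOH (3:6:1), 10 mg/kg iv and 20 mg/kg po. Plasma AUC was determined for each route.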

Mus musculus [11] = assay: Antagonist effect on estrogen activity assessed as inhibition of estrogen-stimulated uterine weight gain in ovariectomized mouse at 3 mg/kg, po; type: functional; method in brief: as §1
[12] = Bioavailability in CD1 mouse; type: ADME, organism-based; conditions: in vivo
Method in brief: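 CD-1 mice were dosed orally at 30 mg/kg as a suspension in 5% gum arabic, and intravenously at 10 mg/kg as a solution in water/PEG200/EtOH (3:6:1). Plasma AUC of the intact compound was measured for each route. The 17-keto or 17-hydroxy metabolite was also monitored.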

[13] = AUC in cynomolgus monkey at 3 mg/kg, po; type: ADME, organism-based, Macaca fascicularis; design: dose 3 mg/kg, route oral; conditions: plasma; method in brief: as §2
[14] = (§6) AUC in Sprague-Dawley rat at 10 mg/kg, iv; type: ADME, organism-based, Plasma; design: dose 10 mg/kg, route intravenous; conditions: Sprague-Dawley, plasma; method in brief: as §5
Rattus norvegicus [15] = assay: as §4; type: ADME, organism-based, Plasma; design: dose 20 mg/kg, route oral; conditions: in vivo; method in brief: as §5
Rattus norvegicus [16] = assay: as §6; type: ADME, organism-based, Plasma; design: dose 10 mg/kg, route intravenous; conditions: in vivo; method in brief: as §5
[17] = Total clearance in Sprague-Dawley rat at 10 mg/kg, iv; type: ADME, organism-based; design: dose 10 mg/kg, route intravenous; conditions: in vivo
Method in brief: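 Sprague–Dawley rats were given a single iv dose as a solution in water/PEG200/EtOH (3:6:1). Total clearance was derived alongside plasma AUC.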

Mus musculus [18] = assay: Agonist effect on estrogen activity assessed as stimulation of uterine weight gain in ovariectomized mouse at 17 mg/kg, sc relative to control; type: functional; conditions: route subcutaneous; method in brief: as §3

RBA [1] [%]	Structure (SMILES)	inhibition in vivo at 1 mg/kg (Mus musculus [2]) [%]	bioavailability [3] [%]	AUC [4] [µg·h/mL]	Activity (Mus musculus [5]) [%]	AUC [6] [µg·h/mL]	AUC [7] [µg·h/mL]	inhibition in vivo at 10 mg/kg (Mus musculus [8]) [%]	AUC [9] [µg·h/mL]	bioavailability [10] [%]	inhibition in vivo at 3 mg/kg (Mus musculus [11]) [%]	bioavailability [12] [%]	AUC [13] [µg·h/mL]	AUC [14] [µg·h/mL]	AUC (Rattus norvegicus [15]) [µg·h/mL]	AUC (Rattus norvegicus [16]) [µg·h/mL]	clearance [17] [mL/min/kg]	Activity (Mus musculus [18]) [%]
0.6	C[C@]12CC[C@@H]3c4ccc(O)cc4C[C@@H](CCCCCCCCC(CCC(F)(F)C(F)(F)C(F)(F)C(F)(F)F)C(=O)O)[C@H]3[C@@H]1CC[C@@H]2O (stereo partly specified)	55						98			80							
1.4	C[C@]12CC[C@@H]3c4ccc(O)cc4C[C@@H](CCCCCCCCCC(CCCC(F)(F)C(F)(F)F)C(=O)O)[C@H]3[C@@H]1CC[C@@H]2O (stereo partly specified)	22						80			30							
0.7	C[C@]12CC[C@@H]3c4ccc(O)cc4C[C@@H](CCCCCCCCCC(CCCC(F)(F)C(F)(F)C(F)(F)C(F)(F)F)C(=O)O)[C@H]3[C@@H]1CC[C@@H]2O (stereo partly specified)	27						85			42							
0.8	C[C@]12CC[C@@H]3c4ccc(O)cc4C[C@@H](CCCCCCCCC(CCCC(F)(F)C(F)(F)F)C(=O)O)[C@H]3[C@@H]1CC[C@@H]2O (stereo partly specified)	37						87			67							
0.7	C[C@]12CC[C@@H]3c4ccc(O)cc4C[C@@H](CCCCCCCCCC(CCC(F)(F)C(F)(F)C(F)(F)C(F)(F)F)C(=O)O)[C@H]3[C@@H]1CC[C@@H]2O (stereo partly specified)	27						92			49							

The next lines start with the compound.

Structure (SMILES)	RBA [1] [%]	inhibition in vivo at 1 mg/kg (Mus musculus [2]) [%]	bioavailability [3] [%]	AUC [4] [µg·h/mL]	Activity (Mus musculus [5]) [%]	AUC [6] [µg·h/mL]	AUC [7] [µg·h/mL]	inhibition in vivo at 10 mg/kg (Mus musculus [8]) [%]	AUC [9] [µg·h/mL]	bioavailability [10] [%]	inhibition in vivo at 3 mg/kg (Mus musculus [11]) [%]	bioavailability [12] [%]	AUC [13] [µg·h/mL]	AUC [14] [µg·h/mL]	AUC (Rattus norvegicus [15]) [µg·h/mL]	AUC (Rattus norvegicus [16]) [µg·h/mL]	clearance [17] [mL/min/kg]	Activity (Mus musculus [18]) [%]
C[C@]12CC[C@@H]3c4ccc(O)cc4C[C@@H](CCCCCCCC[C@@H](CCCC(F)(F)C(F)(F)C(F)(F)C(F)(F)F)C(=O)O)[C@H]3[C@@H]1CCC2=O	1	54	3.1	77	1	468	32	96	389	32	85	40	2.42	50				
C[C@]12CC[C@@H]3c4ccc(O)cc4C[C@@H](CCCCCCCCC[S+]([O-])CCCC(F)(F)C(F)(F)F)[C@H]3[C@@H]1CC[C@@H]2O (stereo partly specified) [FULVESTRANT]		11						54			29				1.7	5.3		
C[C@]12CC[C@@H]3c4ccc(O)cc4C[C@@H](CCCCCCCC[C@H](CCCC(F)(F)C(F)(F)C(F)(F)C(F)(F)F)C(=O)O)[C@H]3[C@@H]1CC[C@@H]2O	1	58				470	190	103	447	37	88	35	0.3	254			0.65	3
C[C@]12CC[C@@H]3c4ccc(O)cc4C[C@@H](CCCCCCCC[C@@H](CCCC(F)(F)C(F)(F)C(F)(F)C(F)(F)F)C(=O)O)[C@H]3[C@@H]1CC[C@@H]2O	1.1	59	0.48	88		274	98	99	244	33	93	37	0.42	146			1.23	4
C[C@]1(c2ccc(O)cc2)CSc2cc(O)ccc2[C@H]1CCCCCCCCC(CCCC(F)(F)C(F)(F)F)C(=O)O (stereo partly specified)		11						77			41				209	228		
C[C@]12CC[C@@H]3c4ccc(O)cc4C[C@@H](CCCCCCCCC(CCCC(F)(F)C(F)(F)C(F)(F)C(F)(F)F)C(=O)O)[C@H]3[C@@H]1CC[C@@H]2O (stereo partly specified)	1.4	64					144	96		35	87			207			0.817	4
